This is one part of a sample in which hits are shown more often than they occur.
IDH1 mut inh – blocks human IDH1 R132H reductase activity. diaphorase/resazurin fluorescence, 60 min. inhibition, % at 10 µM. 70,000 compounds, 0.18% hits. AID 624101; in the data active = inhibition above about 34%; inconclusive = no clear call, values can overlap the other calls; inactive = below about 11%
Target sequence (O75874 whole entry R132H): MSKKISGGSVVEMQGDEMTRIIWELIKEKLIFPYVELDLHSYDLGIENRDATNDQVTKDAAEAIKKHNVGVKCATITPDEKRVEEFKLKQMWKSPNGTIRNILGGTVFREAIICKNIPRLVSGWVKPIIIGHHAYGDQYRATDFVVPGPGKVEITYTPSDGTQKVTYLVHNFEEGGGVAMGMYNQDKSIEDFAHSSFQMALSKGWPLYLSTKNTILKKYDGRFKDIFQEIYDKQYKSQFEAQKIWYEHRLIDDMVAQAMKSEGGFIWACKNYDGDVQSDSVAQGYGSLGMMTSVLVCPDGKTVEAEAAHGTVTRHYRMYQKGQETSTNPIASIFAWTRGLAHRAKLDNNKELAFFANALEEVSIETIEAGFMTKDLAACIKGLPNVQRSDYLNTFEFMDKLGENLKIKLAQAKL
T cruzi growth-1 – blocks T. cruzi growth in NIH3T3 culture | 77,000 compounds, 5.9% hits | T. cruzi beta-gal in NIH3T3, GalScreen luminescence, 90 h | inhibition, % at 8.34 µM;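 active = mean inhibition above about 93%, with at least 55% of replicates each passing it, limit read from the data, passing the limit was not always enough; inconclusive = only one of those two conditions holds; inactive = neither condition holds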
GASC1 inh – KDM4C (human) demethylase inhibition; Q9H3R0; GST-KDM4C 2-372, H3K9me3 peptide, LANCE TR-FRET; inhibition, % at 12.5 µM; 96,000 compounds, 0.15% hits;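 active = mean replicate inhibition above about 25%, with at least 55% of replicates also reaching it, limit read from the data, passing the limit was not always enough; inconclusive = only one of those two conditions met; inactive = neither condition met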
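System – N-terminal GST-fused human GASC-1 (KDM4C) fragment, residues 2-372 · Input – enzyme final amount 10 nM · Technique – LANCE TR-FRET, Eu antibody, ULight-streptavidin, EDTA, ex 340 nm, em 618/671 nm · Medium – HEPES buffer, pH 7.5, plus ascorbate · Incubation – enzyme reaction 30 min, then detection 60 min, both room temperature · Reagent – H3K9me3 peptide with Fe(II)/2OG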
T cruzi growth-2 – Trypanosoma cruzi proliferation inhibition | shares compounds with T cruzi growth-1 | T. cruzi beta-gal in NIH3T3, GalScreen luminescence, 90 h | inhibition, % at 8.35 µM | 5,600 compounds, 72% hits;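 active = mean replicate inhibition above about 95% and at least 55% of replicates individually reaching it, limit read from the data; inconclusive = only one of the two criteria is met; inactive = neither criterion is met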
T cruzi growth-3 – blocks T. cruzi growth in NIH3T3 host cells; 5,600 compounds, 21% hits; T. cruzi beta-gal in NIH3T3, GalScreen luminescence, 90 h; inhibition, % at 2.09 µM; shares compounds with T cruzi growth-1;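 active = mean inhibition above about 95%, with at least 55% of replicates also reaching it, limit read from the data; inconclusive = meets just one of the two conditions; inactive = meets neither condition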
3T3 cytotox – cytotoxicity in mouse NIH/3T3 fibroblasts; shares compounds with T cruzi growth-1; NIH/3T3 viability, CellTiter-Glo ATP luminescence, 90 h; cytotoxicity (signal decrease), % at 8.35 µM; 5,600 compounds, 14% hits;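 active = mean signal decrease across replicates above about 35% based on untreated-well scatter, with enough replicates individually passing, limit read from the data; inconclusive = no rule stated though some were filed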
NIH3T3 tox 2 – kills mouse NIH/3T3 fibroblasts; shares compounds with T cruzi growth-1; NIH/3T3 viability, CellTiter-Glo ATP luminescence, 90 h; inhibition, % at 24.9 µM; 5,600 compounds, 56% hits;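 active = mean loss of cell viability signal at or above a set limit, and enough replicates individually reaching it; inconclusive = meets only the mean limit or only the replicate share; inactive = meets neither condition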
Each line names hits and unclear results; the compound was inactive in the other large screens (follow-up assays come after a bar, where shown).

COCC#Cc1ccc([C@@H]2[C@H]3CN(Cc4cccnc4)CCCCN3[C@H]2CO)cc1	none (no result: IDH1 mut inh)
N#C[C@@H]1[C@H](c2ccc(-c3ccccc3F)cc2)[C@@H](CO)N1C(=O)c1ccccn1	none (no result: IDH1 mut inh)
O=C(C[C@@H]1CC[C@H]2[C@@H](COC[C@@H](O)CN2C(=O)Nc2cccc(Cl)c2)O1)N1CCCCC1	T cruzi growth-1 95 (no result: IDH1 mut inh) | T cruzi growth-2 inactive | T cruzi growth-3 inactive | 3T3 cytotox inactive | NIH3T3 tox 2 inactive
C[C@H](CO)N1C[C@H](C)[C@H](CN(C)Cc2ccncc2)Oc2c(NC(=O)c3ccncc3)cccc2C1=O	none
C[C@@H]1CN([C@H](C)CO)C(=O)Cc2cc(NS(=O)(=O)c3ccc(Cl)cc3)ccc2O[C@H]1CN(C)Cc1ccc2c(c1)OCO2	T cruzi growth-1 113 | T cruzi growth-2 108 | T cruzi growth-3 inactive | 3T3 cytotox inactive | NIH3T3 tox 2 inactive
O=[N+]([O-])c1ccc(NCCNS(=O)(=O)c2ccc(Br)cc2)cc1	none (no result: T cruzi growth-1, GASC1 inh)
C=C1C2=C(O[C@H](/C(C)=C/C(C)CC(C)CC)[C@@H](O)[C@@H]2O)C(=O)N1OC (some centres not stated)	none (no result: T cruzi growth-1, GASC1 inh)
NC(=O)C1CC(=O)N(c2ccc(OCC(=O)Nc3cc(Cl)cc(Cl)c3)cc2)C1 (configuration not stated)	none (no result: T cruzi growth-1, GASC1 inh)
COc1cc(C(=O)Nc2ccc(OCC(=O)O)cc2)ccc1OC(C)=O	none (no result: T cruzi growth-1, GASC1 inh)
N#C[C@H]1[C@H](c2ccc(C#CCC3CCCC3)cc2)[C@@H](CO)N1C(=O)c1ccccn1	T cruzi growth-1 97 (no result: IDH1 mut inh) | T cruzi growth-2 95 | T cruzi growth-3 111 | 3T3 cytotox inactive | NIH3T3 tox 2 104
Cc1ccccc1-c1ccc2c(c1)O[C@H](CN(C)Cc1ccncc1)[C@H](C)CN([C@H](C)CO)S2(=O)=O	none
COc1ccc(C#Cc2ccc([C@@H]3[C@H]4CN(Cc5ccccc5F)CCCCN4[C@H]3CO)cc2)cc1	none (no result: IDH1 mut inh)
Cc1cccc(-c2ccc([C@H]3[C@@H](CO)N4CCCCN(S(=O)(=O)c5cccs5)C[C@H]34)cc2)c1	none (no result: IDH1 mut inh)
Cc1cc(C)n2nc3nc(N4CCOCC4)nc(-c4ccc(C(C)C)cc4)c3c2n1	none (no result: T cruzi growth-1, GASC1 inh)
C[C@@H]1CN([C@H](C)CO)S(=O)(=O)c2ccc(C3=CCCC3)cc2O[C@@H]1CN(C)Cc1ccncc1	none (no result: IDH1 mut inh)
OC(COc1ccc(Cl)cc1)Cn1cnc(-c2ccccc2)c1 (configuration not stated)	none (no result: T cruzi growth-1, GASC1 inh)
O=C(c1c[nH]c2ccccc12)C(O)C(c1ccccc1)N1CCCCC1 (configuration not stated)	none (no result: T cruzi growth-1, GASC1 inh)
O=C(Nc1cccc(F)c1)N[C@@H]1CC[C@H](CCNS(=O)(=O)c2cccc(Cl)c2)O[C@@H]1CO	T cruzi growth-1 153 | T cruzi growth-2 inactive | T cruzi growth-3 inactive | 3T3 cytotox inactive | NIH3T3 tox 2 inactive
C[C@H]1CN([C@@H](C)CO)C(=O)c2cccc(NC(=O)c3nc4ccccc4s3)c2O[C@H]1CN(C)Cc1ccc(C(F)(F)F)cc1	T cruzi growth-1 inconclusive | T cruzi growth-2 110 | T cruzi growth-3 inactive | 3T3 cytotox inactive | NIH3T3 tox 2 96
CCOc1ccc(NC(=O)Cn2cc([N+](=O)[O-])cn2)cc1	none (no result: T cruzi growth-1, GASC1 inh)
CNC(=O)C[C@@H]1CC[C@H]2[C@@H](COc3ccc(NC(=O)c4ccc5c(c4)OCO5)cc3C(=O)N2C)O1	T cruzi growth-1 111 (no result: IDH1 mut inh) | T cruzi growth-2 inactive | T cruzi growth-3 inactive | 3T3 cytotox inactive | NIH3T3 tox 2 inactive
O=C(C[C@H]1CC[C@H]2[C@@H](COC[C@H](O)CN2Cc2cccc(Cl)c2)O1)N1CCCCC1	T cruzi growth-1 122 (no result: IDH1 mut inh) | T cruzi growth-2 inactive | T cruzi growth-3 inactive | 3T3 cytotox inactive | NIH3T3 tox 2 inactive
C[C@H]1CN([C@@H](C)CO)C(=O)c2cccc(NC(=O)c3nc4ccccc4s3)c2O[C@@H]1CN(C)Cc1ccc(-c2ccccc2)cc1	none
O=C(c1ccccc1)N1CC[C@@H]2[C@H](CO)Nc3ccc(-c4ccc(F)cc4)cc3[C@@H]21	none (no result: IDH1 mut inh)
C[C@H](CO)N1C[C@H](C)[C@@H](CN(C)Cc2ccc3c(c2)OCO3)Oc2c(NC(=O)Nc3ccc(C(F)(F)F)cc3)cccc2C1=O	T cruzi growth-1 104 (no result: IDH1 mut inh) | T cruzi growth-2 97 | T cruzi growth-3 105 | 3T3 cytotox inactive | NIH3T3 tox 2 97
